Results pooled from the literature.
Lines come from different studies, so protocols differ.
Cyp2e1: Cytochrome P450 2E1 (Cyp2e1, Rattus norvegicus, UniProt P05182)

SMILES	target or system	test	test system	setting	quantity	result
O=c1c(O[C@@H]2O[C@H](CO)[C@@H](O)[C@H](O)[C@H]2O)c(-c2ccc(O)cc2)oc2cc(O)cc(O)c12	MCF7	cell growth or viability, WST-1	–	–	IC50	15.7 µM
CCCCCn1nc(C(=O)Nc2cccc3ccccc23)c2ccccc21	–	metabolic stability	Sprague-Dawley rat, liver microsomes	1 µM, pH 7.4	microsomal CLint	430 µL/min/mg
Cc1ncc2n1-c1ccc(Cl)cc1C(c1ccccc1F)=NC2	–	metabolic stability	male rat, liver microsomes	1 µM	microsomal CLint	> 250 µL/min/mg
C=CC(=O)Nc1cccc(-c2snc3cc(-c4ccc(N)c(OC)c4)cnc23)c1	Calu-3	cell growth or viability, resazurin	–	–	CC50	> 60 µM
N=c1c2c(-c3ccccc3)c(-c3ccccc3)n(Cc3ccccc3)c2ncn1[C@H]1CC[C@H](O)CC1	–	–	female minipig, plasma	intravenous, 0.25 mg/kg, single dose	clearance	0.6 mL/min/kg
CCCCCn1cc(C(=O)Nc2cccc3ccccc23)c2ccccc21	–	metabolic stability	Sprague-Dawley rat, liver microsomes	1 µM, pH 7.4	microsomal CLint	310 µL/min/mg
CCN(CC)CCNC(=O)c1c(C)[nH]c(/C=C2\C(=O)Nc3ccc(F)cc32)c1C	Calu-3	cell growth or viability, resazurin	–	–	CC50	45.7 µM
CC(C)(C)NC(=O)N[C@H](C(=O)N1C[C@H]2[C@@H]([C@H]1C(=O)NC(CC1CCC1)C(=O)C(N)=O)C2(C)C)C(C)(C)C (stereo partly shown)	Calu-3	cell growth or viability, MTT	–	48 h	CC50	> 250 µM
O=C(O)C(F)(F)C(F)(F)C(F)(F)C(F)(F)C(F)(F)C(F)(F)C(F)(F)F	Solute carrier organic anion transporter family member 1B3 (SLCO1B3, Homo sapiens, UniProt Q9NPD5)	transporter uptake, substrate	CHO	1 min, pH 7.4	Km	91.6 µM
OCCCCO	Cyp2e1	enzyme activity, inhibitor	Fischer 344 rat, liver microsomes	25 mM, 30 min	activity vs control	17%
NC(=O)c1c(NC(=O)c2cnn3c(C(F)(F)F)cc(-c4ccccc4)nc23)sc2c1CCCC2	Calu-3	cell growth or viability, MTT	–	48 h	CC50	> 125 µM
C=CC1CO1 (stereo not shown)	Cyp2e1	enzyme activity, inhibitor	rat, liver microsomes	–	Ki	24 µM
COc1ccnc(C(=O)N[C@H]2COC(=O)[C@H](Cc3ccccc3)[C@@H](OC(=O)C(C)C)[C@H](C)OC2=O)c1OCOC(=O)C(C)C	–	–	rat	topical	LD50	> 5000 mg/kg
